# Results of several laboratories.
# Observed: binding
# mnmE: mnmE (Escherichia coli, UniProt P25522)
# NAD-dependent histone deacetylase SIR2: NAD-dependent histone deacetylase SIR2 (Saccharomyces cerevisiae S288c, UniProt P06700)
# UCK2: Uridine-cytidine kinase 2 (UCK2, Homo sapiens, UniProt Q9BZX2)
# PIKFYVE: 1-phosphatidylinositol 3-phosphate 5-kinase (PIKFYVE, Homo sapiens, UniProt Q9Y2I7)
# PIK3CB: Phosphatidylinositol 4,5-bisphosphate 3-kinase catalytic subunit beta isoform (PIK3CB, Homo sapiens, UniProt P42338)
# IRAK3: Interleukin-1 receptor-associated kinase 3 (IRAK3, Homo sapiens, UniProt Q9Y616)
Compound,target,method,pH,setting,Kd [nM]
Nc1nc(=O)c2c([nH]1)NC[C@@H](CNc1ccc(C(=O)N[C@@H](CCC(=O)O)C(=O)O)cc1)N2C=O,mnmE,ITC,pH 7.5,,200
Nc1ncnc2c1ncn2[C@@H]1O[C@H](COP(=O)(O)OP(=O)(O)OC[C@H]2OC(O)[C@H](O)[C@@H]2O)[C@@H](O)[C@H]1O (stereo partly shown),NAD-dependent histone deacetylase SIR2,SPR,,,2950
O=c1ccn([C@@H]2O[C@H](CO)[C@@H](O)[C@H]2O)c(=O)[nH]1,UCK2,fluorescence,,,5.8
Cc1cc2nc3c(=O)[nH]c(=O)nc-3n(C[C@H](O)[C@H](O)[C@H](O)COP(=O)(O)OP(=O)(O)OC[C@H]3O[C@@H](n4cnc5c(N)ncnc54)[C@H](O)[C@@H]3O)c2cc1C,"Ubiquitin-associated protein 2 (Homo sapiens, UniProt Q5T6F2)",,,lysate,45
COc1ccc(Nc2nnc(-c3ccc(C(=O)NO)cc3)o2)cc1,"Glycogen synthase kinase-3 beta (GSK3B, Homo sapiens, UniProt P49841)",SPR,,,1000
COc1ccc2[nH]c(C(=O)O)c(/C=C/C(=O)c3ccncc3)c2c1,PIKFYVE,competition with immobilised ligand,,,46
C=CC(=O)N1CCC(C(=O)N(C)CC(=O)N2CCN(c3nc(-c4cnc(N)nc4C(F)F)nc(N4CCOCC4)n3)CC2)CC1,PIK3CB,,,,3.6
CC(=O)O[C@H]1C(O)O[C@H](COP(=O)(O)OP(=O)(O)OC[C@H]2O[C@@H](n3cnc4c(N)ncnc43)[C@H](O)[C@@H]2O)[C@H]1O (stereo partly shown),NAD-dependent histone deacetylase SIR2,SPR,,,304
C=CC(=O)N1CCC(C(=O)NCC(=O)N2CCN(c3nc(-c4cnc(N)nc4C(F)F)nc(N4CCOCC4)n3)CC2)CC1,PIK3CB,,,,0.85
[N-]=[N+]=N[C@@H]1[C@H](O)[C@@H](CO)O[C@H]1n1ccc(=O)[nH]c1=O,UCK2,fluorescence,,,13.4
Nc1nc2c(c(=O)[nH]1)N1CN(c3ccc(C(=O)N[C@@H](CCC(=O)O)C(=O)O)cc3)C[C@H]1CN2,mnmE,ITC,,,~1000
COc1cc(Nc2ncc3c(n2)-c2ccc(Cl)cc2C(c2c(F)cccc2OC)=NC3)ccc1C(=O)O,IRAK3,,,lysate,2200
c1cncc(-c2cccc(Nc3nccc(NC4CCCCC4)n3)c2)c1,IRAK3,competition with immobilised ligand,,,1400
COc1ccc2[nH]c(C)c(/C=C/C(=O)c3ccncc3)c2c1,PIKFYVE,competition with immobilised ligand,,,6.9
Cc1ncsc1-c1ccc([C@H](C)NC(=O)[C@@H]2C[C@@H](O)CN2C(=O)[C@@H](NC(=O)CCCCCC(=O)N2CCC3(CC2)CCN(c2cncc(Nc4ncc(Cl)c(-c5cccc(-c6ccccc6)c5)n4)c2)C3=O)C(C)(C)C)cc1,"Phosphatidylinositol 5-phosphate 4-kinase type-2 beta (PIP4K2B, Homo sapiens, UniProt P78356)",,,,> 10000
CN1c2c([nH]c(N)nc2=O)NC[C@@H]1CNc1ccc(C(=O)N[C@@H](CCC(=O)O)C(=O)O)cc1,mnmE,ITC,pH 7.5,,1100
